Experimental data: paper PMC12059896 (ACS Omega, 2025)

How the values were obtained:
[1] = tested on: PC-3 cells; assay: XTT cytotoxicity assay in PC-3 cells; format: cell-based; details: 24 h and 72 h, n = 4 (Figures 6, 7)
Outline: (§1)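 Cells kept in RPMI with 10% FBS and 1% penicillin–streptomycin at 37 °C, 5% CO2. Seeded at 6 × 10^3 (LNCaP) or 3 × 10^3 (PC-3) per well, attached 24 h, then exposed to free drugs or leucine-coupled drugs. At 24 and 72 h, XTT added for 3 h at 37 °C; absorbance read at 450 nm. Controls: 0.05% DMSO and medium alone. Mean ± SD, n = 4.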

[2] = tested on: LNCaP cells; assay: XTT cytotoxicity assay in LNCaP cells; format: cell-based; details: 24 h and 72 h, n = 4 (Figures 6, 7)
Outline: as §1

[3] = cited from earlier work
[4] = tested on: PC-3 cells; details: PC-3 cells do not express PSA; ref 10 (Bakthavatsalam et al. 2020); cited from earlier work

What does the source list for `CO[C@H]1C(=O)[C@]2(C)[C@@H](OC)C[C@H]3OC[C@@]3(OC(C)=O)[C@H]2[C@H](OC(=O)c2ccccc2)[C@]2(O)C[C@H](OC(=O)[C@H](O)[C@@H](NC(=O)OC(C)(C)C)c3ccccc3)C(C)=C1C2(C)C` [cabazitaxel]?
cytotoxicity of drug compared with its leucine conjugate, PC-3 [1]: comparable cytotoxicity; cytotoxicity of drug compared with its leucine conjugate, LNCaP [2]: comparable cytotoxicity

Which results are given for `COC1C(=O)C2(C)C(OC)CC3OCC3(OC(C)=O)C2C(OC(=O)c2ccccc2)C2(O)CC(OC(=O)C(OC(=O)C(N)CC(C)C)C(NC(=O)OC(C)(C)C)c3ccccc3)C(C)=C1C2(C)C` [L-cabazitaxel, NH2-Leu-Cabazitaxel]?
cytotoxicity of drug compared with its leucine conjugate, PC-3 [1]: comparable cytotoxicity; cytotoxicity of drug compared with its leucine conjugate, LNCaP [2]: comparable cytotoxicity

What does the source list for `CCc1c2c(nc3ccc(O)cc13)-c1cc3c(c(=O)n1C2)COC(=O)[C@]3(O)CC` [SN-38, 7-Ethyl-10-hydroxycamptothecin]?
cytotoxicity of drug compared with its leucine conjugate, PC-3 [1]: comparable cytotoxicity; potency relative to CPT-11 in inducing antitumor activity [3]: 100- to 1000 fold; cytotoxicity of drug compared with its leucine conjugate, LNCaP [2]: comparable cytotoxicity

With Ac-HSSKLQL-PAB-dithiocarbamate as the compound, how does the “cytotoxicity in PC-3 cells” value [4] read?
Its value is “demonstrated cytotoxicity in PC-3 cells”.

With `CCc1c2c(nc3ccc(O)cc13)-c1cc3c(c(=O)n1C2)COC(=O)C3(CC)OC(=O)C(N)CC(C)C` (stereo not shown) [L–SN–38, NH2-Leu–SN–38] as the compound, how does the “cytotoxicity of drug compared with its leucine conjugate, PC-3” value [1] read?
The value was “comparable cytotoxicity”.

What about the “cytotoxicity of drug compared with its leucine conjugate, LNCaP” value [2] of the same compound?
The value was “comparable cytotoxicity”.
